Assay outcomes as filed in PubChem BioAssay.
T cell HTS – T cell immune modulation candidate. 2C CD8+ T cell-vesicle binding, flow cytometry; hits give low values. response (vesicle binding), % at 7 µM. 330,000 tested, 0.068% active;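 active means response, share of CD8 T cells binding vesicles, and their 90th percentile fluorescence all below set limits, cut at about 80% in these data, passing the limit was not always enough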;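 further: values below 100% mean blocked vesicle binding to the CD8+ T cells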
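Read-out – percent CD8+ FL2 mean versus row control · System – murine 2C transgenic CD8+ T lymphocytes · Times – 1.5 h cell–vesicle binding at 37 °C, then 20 min icy labelling · Control set – naked vesicles low, QL9 vesicles with vehicle high · Detection – cytometric PE anti-B7-1 and Alexa647 anti-CD8 signals after 1% paraformaldehyde fixation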
MEKK3 PB1 HTS – raises or lowers MEK5 binding to the human MEKK3 PB1 domain; 290,000 tested, 1.4% active; binding response (% of control), % at 10 µM; bead-based flow cytometry, Alexa488-MEK5 binding to MEKK3; actives lie on both sides; 0 = blocked by unlabeled MEK5, 100 = vehicle; Q99759;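 active means binding response more than 3 SD above or below the average of its plate-row segment, actives on both sides; inconclusive means wells at one plate position flagged as instrument error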;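 further: Alexa488 bead fluorescence after subtracting the streptavidin-only scavenger bead signal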
Target sequence (Q99759 whole entry, looked up, the tested form may be a part): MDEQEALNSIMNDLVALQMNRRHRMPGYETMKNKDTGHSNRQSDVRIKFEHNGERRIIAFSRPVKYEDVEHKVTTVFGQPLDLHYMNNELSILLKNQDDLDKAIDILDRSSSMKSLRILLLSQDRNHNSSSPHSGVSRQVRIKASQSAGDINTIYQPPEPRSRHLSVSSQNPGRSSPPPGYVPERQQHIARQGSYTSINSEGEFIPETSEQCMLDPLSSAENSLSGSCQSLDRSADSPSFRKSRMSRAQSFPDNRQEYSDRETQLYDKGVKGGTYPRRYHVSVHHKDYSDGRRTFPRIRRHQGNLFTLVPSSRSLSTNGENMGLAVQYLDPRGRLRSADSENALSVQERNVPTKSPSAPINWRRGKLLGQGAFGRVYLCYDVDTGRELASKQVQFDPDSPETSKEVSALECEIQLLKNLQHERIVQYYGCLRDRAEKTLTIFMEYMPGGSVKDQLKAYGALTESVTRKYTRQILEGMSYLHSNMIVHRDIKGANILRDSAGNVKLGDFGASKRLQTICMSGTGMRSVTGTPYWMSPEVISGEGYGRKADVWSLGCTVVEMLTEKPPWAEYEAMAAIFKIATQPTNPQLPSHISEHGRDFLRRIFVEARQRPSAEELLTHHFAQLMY
MEKK2wt PB1 HTS – raises or lowers MEK5 binding to wildtype human MEKK2 PB1 domain; Q9Y2U5; bead flow cytometry, Alexa488-MEK5 binding to MEKK2 WT; actives lie on both sides; binding response (% of control), % at 10 µM; 290,000 tested, 1.1% active; in the data active means binding response below about 67% or above about 130%; inconclusive means no clear call, values can overlap the other calls; inactive means in between
UCH37 inh – blocks the human deubiquitinase UCH37 | purified proteasome/UCH37, Ub-AMC cleavage fluorescence | inhibition, % (concentration not given with the values) | 330,000 tested, 0.33% active;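 active means mean inhibition over replicate wells above about 20%, limit read from the data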;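 further: 0% = compound-free wells with enzyme and 100% = wells lacking proteasome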
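Material: Human UCH37 enzyme supplied as purified proteasome complex | Schedule: 30 min compound-proteasome preincubation then 25 min substrate reaction, room temperature | Detection: AMC fluorescence from Ub-AMC cleavage, excitation 355 nm, emission 460 nm | Benchmarks: Wells without proteasome as full block, compound-free enzyme plus substrate as uninhibited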
Rce1 inh – blocks yeast Ras-converting enzyme | Q03530 | 290,000 tested, 0.27% active | calls only | yeast membranes, quenched prenylated peptide cleavage fluorescence | AID 2563;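 active means fall in fluorescence gain of 50% or more versus controls, with final raw signal at or below 3038400; inconclusive means same 50% fall but final raw signal above 3038400; inactive means fall in fluorescence gain under 50%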;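 further: plate controls were neutral control wells for no effect and wells lacking membranes for full effect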
MEKK2mut PB1 HTS – signal of MEK5 binding to mutant human MEKK2 PB1 domain; percent response, % at 10 µM; 290,000 tested, 0.35% active; AID 1530; bead flow cytometry, Alexa488-MEK5 binding to MEKK2 mutant; in the data active means percent response above about 24%, passing the limit was not always enough
MEKK2wt confirm – raises or lowers MEK5 binding to wildtype human MEKK2, retest; shares compounds with MEKK3 PB1 HTS; bead flow cytometry, Alexa488-MEK5 binding to MEKK2 WT; actives lie on both sides; binding response (% of control), % at 10 µM; 5,900 tested, 2.4% active; AID 1892; in the data active means binding response below about 16% or above about 210%; inactive means in between
MEKK2mut-MEK5 – signal of MEK5 binding to mutant human MEKK2, retest | shares compounds with MEKK3 PB1 HTS | bead flow cytometry, Alexa488-MEK5 binding to MEKK2 mutant | percent response, % at 10 µM | 5,900 tested, 2% active; in the data active means percent response mostly above about 71%, no sharp cut-off; inactive means mostly below about 38%;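 further: higher means compound restores mutant binding toward wildtype level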
MEKK3 confirm – MEKK3-MEK5 PB1 inhibition, single concentration confirmation; binding response (% of control), % at 10 µM; bead flow cytometry, Alexa488-MEK5 binding to MEKK3; hits give low values; AID 1894; shares compounds with MEKK3 PB1 HTS; 5,900 tested, 1.8% active;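 active means binding response below 72% of control, or above a set upper limit, though filed actives all read lower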;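 further: 100% = DMSO only wells and 0% = binding blocked by excess unlabeled MEK5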
An asterisk follows results filed as active; i = inactive; ? = inconclusive; · = no result shown; + = active, no number; [ ] = remark or other dose. An excerpt weighted towards active compounds, which were near 2.5% of everything screened.

SMILES | T cell HTS | MEKK3 PB1 HTS | MEKK2wt PB1 HTS | UCH37 inh | Rce1 inh | MEKK2mut PB1 HTS | MEKK2wt confirm | MEKK2mut-MEK5 | MEKK3 confirm
O=C(NN=Cc1cn(-c2ccccc2)nc1-c1cc2ccccc2o1)c1ccccc1Br | · | · | · | -19 | · | · | · | · | ·
CN(C)S(=O)(=O)c1cccc(NC(=S)NN=Cc2cccc(O)c2)c1 | · | · | · | 1 | · | · | · | · | ·
COc1cc(C=NNC(=O)c2ccc(C)nc2)ccc1OC(=O)c1ccco1 | · | · | · | 8 | · | · | · | · | ·
CCCCCc1cc(=O)oc2c(C(CCN3CCCC(C)C3)c3ccc(N(C)C)cc3)c(OC)cc(OC)c12 (stereo not given) | i | 116 | 149* | 4 | i | 50* | 178 | 39 | 110
CCCCOC(=O)c1ccc(NC(=O)C(=O)NCc2ccccn2)cc1 | 70 | 110 | 104 | 5 | i | 16 | · | · | ·
CC(=O)c1cc2c(cc1NS(=O)(=O)c1ccccc1)OCO2 | 283 | 104 | 97 | 3 | i | 0 | · | · | ·
CCN(CC)CCCN(C(=O)c1ccco1)c1nc(-c2ccc(Cl)cc2)cs1 | 251 | 108 | 169* | 6 | i | 39* | 158 | 29 | 108
Cc1c(OCC(=O)N2CCC(C(=O)O)CC2)ccc2c3c(c(=O)oc12)CCC3 | 324 | 96 | 97 | -41 | i | -3 | · | · | ·
COCCNC(=O)c1cc(-c2ccccc2)nn1CC1CC(c2cccc([N+](=O)[O-])c2)=NO1 (stereo not given) | 418 | 104 | 102 | 3 | i | 1 | · | · | ·
COc1ccc(NC(=O)c2cnn(-c3ccccc3)c2C)cc1OC | 236 | 95 | 95 | 3 | i | 2 | · | · | ·
CCC(NC(=O)NCc1ccccc1)(C(F)(F)F)C(F)(F)F | 318 | 151* | 106 | 6 | i | 0 | 101 | 2 | 104
CCCC(=NNC(=O)c1ccc2c(c1)OCO2)c1cccs1 | · | · | · | 3 | · | · | · | · | ·
Cc1ccc(-n2ncc(C(=O)Nc3cc(Cl)cc(Cl)c3)c2C2CCNCC2)cc1C | · | 106 | 216* | 8 | i | 58* | 143 | -7 | 94
COc1ccc(/C=C(/NC(=O)c2ccco2)C(=O)N2CCCC2=O)cc1 | 153 | 64*[inhibitor] | 59*[inhibitor] | 3 | · | -26 | 97 | -12 | 94
Cc1cc(/C=C2/SC(=O)N(CC(=O)N3CCOCC3)C2=O)c(C)n1-c1ccccc1F | 168 | 148* | 105 | 1 | i | 0 | 103 | -8 | 98
COc1ccc(C=NNC(=O)c2nonc2N)cc1OC | · | · | · | 11 | · | · | · | · | ·
OCCN1CCN(CCCN2c3ccccc3Sc3ccc(Cl)cc32)CC1 | 453 | 79 | 160* | 1 | i | 10 | 141 | 27 | 105
CCNC(=S)NN=Cc1cccc(C=NNC(=S)NCC)c1 | · | · | · | -16 | · | · | · | · | ·
CC(CC(=O)NC12CC3CC(CC(C3)C1)C2)=NNC(=O)Cc1cccs1 | · | · | · | -1 | · | · | · | · | ·
CN1CCN(Cc2nc3ccccc3c(=O)n2Cc2nc(-c3ccc4ccccc4c3)cs2)CC1 | 176 | 108 | 195* | 7 | i | 51* | 153 | 25 | 104
Oc1ccc(Cl)cc1C=Nc1nc2ccccc2[nH]1 | · | · | · | 2 | · | · | · | · | ·
Cc1nn(-c2ccccc2)c(C)c1C=NNC(=O)c1cc(C2CC2)[nH]n1 | · | · | · | 0 | · | · | · | · | ·
CC1(C)CC(CC(=O)Nc2ccccc2[N+](=O)[O-])C(=O)O1 (stereo not given) | 258 | 147* | 109 | 7 | i | 0 | 108 | 2 | 104
O=C1NC(c2ccc(Cl)cc2)=COc2ccccc21 | 90 | 143* | 126 | 4 | i | 6 | 101 | 2 | 101
O=C(NCCc1ccccc1)c1ccco1 | 354 | 111 | 109 | 1 | i | 6 | · | · | ·
SMILES | T cell HTS | MEKK3 PB1 HTS | MEKK2wt PB1 HTS | UCH37 inh | Rce1 inh | MEKK2mut PB1 HTS | MEKK2wt confirm | MEKK2mut-MEK5 | MEKK3 confirm
Cc1ccc(/C(O)=C2/C(=O)C(=O)N(CCN3CCOCC3)C2c2cccnc2)cc1 (stereo not given) | 576 | · | · | 13 | i | · | · | · | ·
Cc1ccc(S(=O)(=O)N2CCN(CC(=O)NN=Cc3ccc(Cl)c([N+](=O)[O-])c3)CC2)cc1 | · | · | · | 2 | · | · | · | · | ·
COc1ccc(N2CCn3c2nc2c3c(=O)n(CCc3ccccc3)c(=O)n2C)c(OC)c1 | · | 109 | 99 | 5 | i | 1 | · | · | ·
Cn1c(SCC(=O)NN=Cc2cccnc2)nnc1-c1ccccc1 | · | · | · | 5 | · | · | · | · | ·
Oc1ccc(Nc2nc(NCC3CCCO3)c3ccccc3n2)cc1 (stereo not given) | · | 100 | 128 | 3 | i | 15 | · | · | ·
COC(=O)/C=C1\C(=O)N(c2nc3ccccc3s2)C(=S)N1c1ccc(F)cc1 | 718 | 1.0*[inhibitor] | 0.0*[inhibitor] | 0 | i | -41 | 99 | 0 | 99
CCCCNC(=S)N(C)N=Cc1ccc2c(c1)OCO2 | · | · | · | 4 | · | · | · | · | ·
COc1ccc(-c2nsc3c(N4CCCCC4)ncnc23)cc1 | 575 | 105 | 100 | -7 | i | 1 | · | · | ·
O=C(CN1CCC(C(O)(c2ccccc2)c2ccccc2)CC1)Nc1cc(Cl)ccc1Cl | i | 72*[inhibitor] | 78 | 5 | i | -14 | 98 | -2 | 104
CC=NNC(=O)COc1cc(C)ccc1C | · | · | · | 2 | · | · | · | · | ·
CC1CCCN(CCOCCOc2ccc(Br)cc2Cl)C1 (stereo not given) | 227 | 150* | 112 | 3 | i | 7 | 111 | 11 | 98
O=C(C(=O)N1CCc2ccccc2C1)c1cn(CC(=O)N2CCCC2)c2ccccc12 | 385 | 131* | 110 | 6 | i | 2 | 101 | 2 | 103
Cc1ccc2[nH]cc(CCNC(=O)c3ccco3)c2c1 | 125 | 96 | 96 | 4 | i | -8 | · | · | ·
O=c1c2cc(NC(=S)NCCN3CCCCCC3)ccc2nc2n1CCCCC2 | 254 | 101 | 113 | -1 | · | 3 | · | · | ·
Cc1ccc(OCC(=O)c2cc(C)n(Cc3cccs3)c2C)c([N+](=O)[O-])n1 | 186 | 89 | 92 | -1 | i | -5 | · | · | ·
O=C(c1cc(-c2ccccn2)nc2ccc(Cl)cc12)N1CCN(CCc2ccccc2)CC1 | 261 | -1.0*[inhibitor] | -4.0*[inhibitor] | 5 | i | -23 | 97 | -2 | 97
COc1ccc(C[C@H]2CN3C(=NC[C@@H]3Cc3ccc(O)cc3)N2C[C@H](C)NC(=O)c2ccc(C)c(Br)c2)cc1 | 395 | 117 | 157* | 2 | i | 80* | 4.0*[inhibitor] | -47 | 2.0*
COc1ccc(-n2c(N)c(-c3nc4ccccc4n3C)sc2=S)cc1 | 267 | 69*[inhibitor] | 82 | 2 | i | -13 | 100 | -1 | 100
